Compound activity deposited in PubChem BioAssay by Sanford-Burnham Center for Chemical Genomics.
This is a sample that favours compounds with a hit; in the whole collection about 1.5% have one here.
CCR6 antagonist = antagonists of human CCR6 receptor; inhibition, % at 20 µM; 340,000 compounds, 0.49% hits; AID 493098; CHO-K1 CCR6 PathHunter beta-arrestin, luminescence, CCL20-stimulated; P51684;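 active = compounds whose inhibition of the agonist-driven luminescence signal at 20 µM reaches about 50%, limit read from the data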;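 also: cells stimulated with CCL20 at 14 nM final; plate controls were DMSO with CCL20 for no effect and DMSO without agonist for full effect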
iPSC survival up = increases survival of single human iPS cells. AID 602274. survival enhancement, % at 20 µM. hiPSC single-cell survival, ATPlite luminescence; 100% = ROCK inhibitor wells, 0% = DMSO. 360,000 compounds, 0.044% hits; in the data active = survival enhancement above about 18%;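 also: cells exposed to compounds for 16 hours before the ATP read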
EBI2 antag = antagonists of human EBI2 receptor; EBI2 beta-arrestin recruitment, luminescence, 7a,25-OHC stimulated; 360,000 compounds, 0.81% hits; inhibition, % at 5 µM; P32249; in the data active = inhibition above about 38%;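 also: enzyme fragment complementation signal reports receptor beta-arrestin coupling in cells; 0% = agonist plus DMSO wells and 100% = wells without agonist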
Target sequence (P32249 whole entry, looked up, the tested form may be a part): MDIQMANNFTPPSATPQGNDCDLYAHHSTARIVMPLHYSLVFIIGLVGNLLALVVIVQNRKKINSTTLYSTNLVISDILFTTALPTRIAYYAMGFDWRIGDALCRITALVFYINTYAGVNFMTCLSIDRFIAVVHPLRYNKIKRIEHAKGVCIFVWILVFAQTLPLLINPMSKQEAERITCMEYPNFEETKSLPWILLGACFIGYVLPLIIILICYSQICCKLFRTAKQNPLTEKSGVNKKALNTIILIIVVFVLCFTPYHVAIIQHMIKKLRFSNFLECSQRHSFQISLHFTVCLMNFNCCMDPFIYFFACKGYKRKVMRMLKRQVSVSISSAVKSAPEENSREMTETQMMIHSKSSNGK
CXCR6 inh = blocks human CXCR6 beta-arrestin recruitment. CHO-K1 PathHunter CXCR6 beta-arrestin, luminescence. inhibition, % at 20 µM. 360,000 compounds, 0.36% hits. AID 602244; in the data active = inhibition above about 34%, passing the limit was not always enough;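 also: antagonist mode with CXCL16 agonist at 10 nM final; 0% = 10 nM CXCL16 with DMSO and 100% = unstimulated wells without agonist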
Target sequence (O00574 whole entry, looked up): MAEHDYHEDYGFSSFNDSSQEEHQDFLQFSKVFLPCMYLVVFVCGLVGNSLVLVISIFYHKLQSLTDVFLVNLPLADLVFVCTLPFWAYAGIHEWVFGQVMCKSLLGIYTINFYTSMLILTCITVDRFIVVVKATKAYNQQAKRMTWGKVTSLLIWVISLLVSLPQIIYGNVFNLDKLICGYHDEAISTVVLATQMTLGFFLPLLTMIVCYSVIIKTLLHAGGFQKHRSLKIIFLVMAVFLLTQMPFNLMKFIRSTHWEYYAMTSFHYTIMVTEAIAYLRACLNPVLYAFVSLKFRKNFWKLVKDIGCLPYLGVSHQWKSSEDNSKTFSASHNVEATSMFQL
APJ agonist = APJ receptor agonism | P35414 | CHO-K1 APJ PathHunter beta-arrestin, luminescence; 0% DMSO wells, 100% apelin | activation, % at 20 µM | 330,000 compounds, 0.11% hits | AID 2520;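 active = activation more than six SD over the plate average, tested at 20 µM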;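 also: 0% = DMSO alone and 100% = apelin-13 at 10 nM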
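Incubation: overnight seeding, 90 min compound at 25 °C, 1 h detection; test system: PathHunter CHO-K1 APJ (AGTRL-1) beta-arrestin reporter cells; amount: 1000 cells/well; doses: one dose, 20 µM compound, 1% DMSO; measured by: beta-gal luminescence; measure: agonist-driven arrestin binding to APJ; benchmarks: negative DMSO alone, positive Apelin-13 at 10 nM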
APJ antagonist = antagonists of human APJ apelin receptor; CHO-K1 APJ beta-arrestin complementation, luminescence; AID 2521; P35414; 330,000 compounds, 0.32% hits; inhibition, % at 20 µM;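 active = inhibition above about 40% at 20 µM, limit read from the data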;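 also: cells challenged with 10 nM apelin-13 agonist together with compound; plate controls were apelin-13 plus DMSO wells for no effect and DMSO wells lacking apelin-13 for full effect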
APJ antag confirm = confirmation of human APJ apelin receptor antagonists; 950 compounds, 66% hits; AID 2766; shares compounds with APJ antagonist; inhibition, % at 20 µM; APJ beta-arrestin recruitment, luminescence, antagonist mode; in the data active = inhibition above about 50%
CXCR6 antag conf = CXCR6 antagonism confirmation, single concentration; shares compounds with CXCR6 inh; 700 compounds, 65% hits; inhibition, % at 20 µM; CHO-K1 CXCR6 PathHunter beta-arrestin, luminescence;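 active = mean inhibition over four retests above 40%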;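 also: receptor stimulated with 10 nM CXCL16 agonist; beta-galactosidase fragment complementation upon beta-arrestin recruitment to receptor; plate controls were CXCL16 plus DMSO for no effect and DMSO without CXCL16 for full effect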
* marks the source's active call; other numbers are inactive results; . = no result shown.

SMILES | CCR6 antagonist | iPSC survival up | EBI2 antag | CXCR6 inh | APJ agonist | APJ antagonist | APJ antag confirm | CXCR6 antag conf
O=C(NNC(=S)Nc1ccc(Br)cc1)c1ccc(N2CCOCC2)c([N+](=O)[O-])c1 | 46 | 5 | 12 | 21 | -5 | 32 | . | .
O=C(CN1C2CCCC1CC(NC(=O)c1ccco1)C2)Nc1ccccc1 (stereo not drawn) | -2 | 4 | -11 | 1 | -3 | 20 | . | .
Cc1ccc(-n2c(SCCN)nnc2-c2cccc(C)c2)cc1 | 60* | 1 | 18 | 44* | -8 | 42* | 70* | 49*
CCOc1ccc(Nc2ccc([N+](=O)[O-])c3nonc23)cc1 | 56* | 0 | 15 | 59* | -10 | 52* | 89* | 43*
N#CCCN(Cc1ccccc1)S(=O)(=O)c1cccs1 | 8 | 0 | 0 | 6 | -2 | 1 | . | .
CCOC(=O)N1CCN(C(=O)c2ccc(OC)cc2)CC1 | 3 | 0 | 4 | -2 | -4 | 19 | . | .
Cc1ccc(C(=O)O/N=C/c2c(N3CCOCC3)n(C)c3ccccc23)cc1 | -40 | 0 | -11 | -10 | 6 | -65 | . | .
COc1ccc(C(=O)N/C(=C\c2cccc3ccccc23)C(=O)N2CCN(C)CC2)cc1 | 12 | 0 | -1 | 4 | -3 | 11 | . | .
O=c1cc(CSc2ccc(Cl)cc2)nc(-c2ccccn2)[nH]1 | 79* | -1 | 48* | 54* | -11 | 51* | 70* | 68*
CCOc1ccc2nc(N=NC3=C(O)CC(C)(C)CC3=O)sc2c1 | 34 | -1 | 3 | 30 | -6 | 41* | 51* | .
CC(C)(C)c1cc(NC(=O)C2(C)CCN2C(=O)c2ccccc2CCc2ccccc2)no1 (stereo not drawn) | . | 1 | 13 | 9 | . | . | . | .
COc1cc(C(=O)NC(=S)Nc2ccc([N+](=O)[O-])cc2C)cc(OC)c1OC | 44 | 2 | -4 | 20 | -5 | 43* | 65* | .
COc1ccc(C(=O)NC(=S)Nc2cccc(Cl)c2N2CCOCC2)cc1[N+](=O)[O-] | 33 | -1 | 42* | 27 | -10 | 81* | 55* | .
O=C(NNc1ccc([N+](=O)[O-])cc1[N+](=O)[O-])c1ccco1 | 58* | 2 | 8 | 44* | -16 | 51* | 79* | 48*
O=C(Nc1nc(-c2ccccn2)cs1)Nc1ccc(F)cc1F | 67* | 0 | 36 | 65* | -8 | 41* | 65* | 79*
Cc1ccc(-n2nc3c(c2NC(=O)CC(C)C)CS(=O)C3)cc1 (stereo not drawn) | -10 | 2 | 0 | -4 | -3 | -68 | . | .
CC(=O)C1=C(c2ccccc2)N(C(C)=O)n2c(C)nnc2S1 | 100* | -1 | 35 | 31 | -18 | 105* | 152* | .
Cc1ccc(N=c2ssnc2Cl)cc1 | 17 | -4 | 17 | 5 | 1 | 9 | . | .
Cc1cc(C)c2ccc(N)nc2c1O | 62* | -2 | -31 | 49* | -9 | 51* | 59* | .
Cc1cc(C)c(C)c(/C=C(/C#N)C(N)=S)c1C | 29 | -1 | 6 | 13 | -8 | 42* | 36 | .
COc1cc(C2C(C#N)=C(N)Oc3n[nH]c(-c4cccnc4)c32)cc(Br)c1O (stereo not drawn) | 65* | -1 | 11 | 46* | -8 | 56* | 75* | 52*
COCc1cc(=O)[nH]c(Nc2nc3ccc(C)cc3o2)n1 | 41 | 0 | 5 | 46* | -9 | 52* | 54* | 47*
O=C(NCc1ccc(Cl)c(Cl)c1)c1cc(C2CCCCN2C(=O)OCCF)on1 (stereo not drawn) | . | -1 | 38 | -5 | . | . | . | .
Nc1nc2c(c(=O)[nH]1)C(c1ccccc1)C1=C(N2)c2ccccc2C1=O (stereo not drawn) | 33 | 0 | 9 | 19 | -7 | 45* | 39 | .
Cc1ccc(C2=N/C(=C\c3ccc(F)cc3)C(=O)N2)cc1 | -3 | 0 | 13 | -2 | 0 | 5 | . | .
SMILES | CCR6 antagonist | iPSC survival up | EBI2 antag | CXCR6 inh | APJ agonist | APJ antagonist | APJ antag confirm | CXCR6 antag conf
CCC1CCCCN1CCCn1c(=S)[nH]c2ccccc2c1=O (stereo not drawn) | 37 | 2 | 4 | 2 | -1 | 17 | . | .
CCn1c(-c2ccccc2)ccc(C#N)c1=O | 5 | -2 | 4 | 0 | -1 | 50* | 47 | .
CCN1C(=O)CS/C1=N\S(=O)(=O)c1ccc(Cl)cc1 | 13 | 0 | -1 | -2 | -6 | -8 | . | .
CCn1c(Cl)c(C=O)s/c1=N\S(=O)(=O)c1ccccc1 | 105* | 44* | 32 | 89* | 0 | 96* | 105* | 105*
COc1cc(/C=C/c2ccc3cccc(O)c3n2)cc(OC)c1OC | 77* | 0 | 62* | 72* | -11 | 49* | 58* | 85*
Cc1ccc(Nc2cc(C)nn2-c2nc(C)cc(=O)[nH]2)cc1 | 82* | 1 | 90* | 64* | -16 | 87* | 108* | .
Cc1nc(SCc2nc3ccc(Br)cc3[nH]2)c2oc3ccccc3c2n1 | 3 | 1 | 2 | 12 | -1 | -6 | . | .
CCc1ccc(C(=O)/C=C/c2ccc([N+](=O)[O-])o2)cc1 | 32 | 0 | 16 | 2 | 1 | -38 | . | .
CCn1cc(C(c2ccccc2)C(C(C)=O)[N+](=O)[O-])c2ccccc21 (stereo not drawn) | -2 | -1 | 0 | -8 | -4 | 6 | . | .
COc1ccc2cc(C3=CC(=O)CCC3)ccc2c1 | 1 | 7 | 4 | -2 | . | . | . | .
CC(=O)OCCCNc1cc(Sc2nc3ccccc3s2)c2nonc2c1[N+](=O)[O-] | 104* | 2 | 63* | 93* | -6 | 77* | 101* | 103*
COc1ccc(S(=O)(=O)N2CCC3CC2c2cc(-c4ccc5c(c4)OCO5)ccc23)cc1 (stereo not drawn) | . | -1 | 10 | -4 | . | . | . | .
CCOc1cc(/C=C2\CN(CC)C/C(=C\c3ccc(O)c(OCC)c3)C2=O)ccc1O | 46 | -1 | -3 | 24 | -9 | 48* | 101* | .
COCCN(C(=O)COC(=O)CNC(=O)c1ccc(C)cc1)c1c(N)n(Cc2ccccc2)c(=O)[nH]c1=O | -5 | 0 | -9 | -2 | . | . | . | .
CC(=O)NS(=O)(=O)c1ccc(Nc2ccc([N+](=O)[O-])c3nonc23)cc1 | 55* | 0 | 14 | 51* | -8 | 45* | 101* | 47*
